From ChEMBL document CHEMBL4725349, “Discovery of First-in-Class Protein Arginine Methyltransferase 5 (PRMT5) Degraders” (J Med Chem, 2020)
The source made the active and inactive calls. The calls are words filed in the database; no cut-off is given here.

Columns and labels:
[1] = target: T1, von Hippel-Lindau disease tumor suppressor/Protein arginine N-methyltransferase 5 (Homo sapiens, UniProt O14744+P40337); assay: Induction of VHL-mediated PRMT5 degradation in human MCF7 cells at 0.2 to 5 uM incubated for 6 days by Western blot analysis; format: cell-based; conditions: dose microM 0.2-5, time 6.0 day
T1 sequence (O14744 whole entry, looked up): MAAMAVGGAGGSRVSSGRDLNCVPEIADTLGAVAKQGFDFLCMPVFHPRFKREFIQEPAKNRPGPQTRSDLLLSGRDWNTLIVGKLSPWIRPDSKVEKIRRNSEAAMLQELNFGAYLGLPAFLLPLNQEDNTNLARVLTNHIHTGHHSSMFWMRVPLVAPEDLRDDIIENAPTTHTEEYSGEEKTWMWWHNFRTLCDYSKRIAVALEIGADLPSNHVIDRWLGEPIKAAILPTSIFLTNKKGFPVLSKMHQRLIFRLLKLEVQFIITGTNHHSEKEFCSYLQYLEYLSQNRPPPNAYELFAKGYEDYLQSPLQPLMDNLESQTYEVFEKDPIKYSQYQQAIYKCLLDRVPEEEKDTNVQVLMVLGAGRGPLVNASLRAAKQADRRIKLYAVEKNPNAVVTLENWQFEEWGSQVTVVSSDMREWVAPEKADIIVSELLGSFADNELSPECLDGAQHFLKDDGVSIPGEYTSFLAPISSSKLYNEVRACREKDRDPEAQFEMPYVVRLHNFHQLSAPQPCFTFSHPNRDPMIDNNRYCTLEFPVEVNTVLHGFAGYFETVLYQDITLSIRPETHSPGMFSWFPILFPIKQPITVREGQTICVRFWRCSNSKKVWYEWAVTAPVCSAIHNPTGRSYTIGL
T1 sequence (P40337 whole entry, looked up): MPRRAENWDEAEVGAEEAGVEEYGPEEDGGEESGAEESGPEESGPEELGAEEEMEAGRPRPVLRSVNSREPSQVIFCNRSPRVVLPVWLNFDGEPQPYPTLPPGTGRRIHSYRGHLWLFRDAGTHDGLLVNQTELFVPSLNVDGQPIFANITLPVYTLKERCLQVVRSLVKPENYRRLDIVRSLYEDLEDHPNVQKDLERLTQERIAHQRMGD
Method in brief: (§1)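 MCF-7 cells treated 6 d (0.2, 1 and 5 μM for initial screen, or indicated concentrations). RIPA lysates immunoblotted for PRMT5. Band intensity quantified by densitometry to derive DC50 and Dmax as mean ± SD from three independent experiments; screening blots representative of at least two.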

[2] = target: PRMT5/MEP50 complex (Homo sapiens) (UniProt O14744+Q9BQA1); assay: Inhibition of human PRMT5/MEP50 assessed as reduction in methyltransferase activity at 5 uM using histone 4 peptide as substrate in presence of [3H]SAM incubated for 30 mins; format: protein-complex assay
[3] = target: T1, von Hippel-Lindau disease tumor suppressor/Protein arginine N-methyltransferase 5; assay: Induction of VHL-mediated PRMT5 degradation in human MCF7 cells at 5 uM incubated for 6 days by Western blot analysis; format: cell-based; conditions: time 6.0 day; method in brief: as §1
MCF7 = assay: Antiproliferative activity against human MCF7 cells at 0.1 to 10 uM incubated for 6 days by CellTiter-Glo assay; format: functional, cell-based; conditions: dose microM 0.1-10, time 6.0 day
Method in brief: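 MCF-7 in DMEM + 10% FBS at 37 °C, 5% CO2. Cells exposed to graded concentrations for 6 d, medium with compound refreshed every other day. CellTiter-Glo luminescence, expressed as viability relative to DMSO control; mean ± SD, n = 3.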

A 172 = assay: Antiproliferative activity against human A172 cells assessed as reduction in cell viability at 0.1 to 10 uM supplemented with fresh medium containing compound every other day for 6 days by CellTiter-Glo assay; format: functional, cell-based; conditions: dose microM 0.1-10, time 6.0 day
Method in brief: (§2)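 HeLa, A549 and A172 grown in DMEM + 10% FBS; Jurkat in RPMI 1640 + 10% FBS; all at 37 °C, 5% CO2. Cells seeded, then treated 6 d with test agent, medium plus compound renewed every other day. Viability read by CellTiter-Glo and normalized to DMSO-treated cells; mean ± SD, n = 3.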

[4] = target: T1, von Hippel-Lindau disease tumor suppressor/Protein arginine N-methyltransferase 5; assay: Induction of VHL-mediated PRMT5 degradation in human MCF7 cells assessed as reduction in SDMA level incubated for 6 days by Western blot analysis; format: cell-based; conditions: dose microM 0.1-3, time 6.0 day
Method in brief: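 SDMA read-out: MCF-7 cells given 0.1, 0.3, 1 or 3.0 μM for 6 d; global symmetric dimethylarginine detected on western blot with anti-SDMA antibody.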

HeLa = assay: Antiproliferative activity against human HeLa cells assessed as reduction in cell viability at 0.1 to 10 uM supplemented with fresh medium containing compound every other day for 6 days by CellTiter-Glo assay; format: functional, cell-based; conditions: dose microM 0.1-10, time 6.0 day; method in brief: as §2
Jurkat = assay: Antiproliferative activity against human Jurkat cells assessed as reduction in cell viability at 0.1 to 10 uM supplemented with fresh medium containing compound every other day for 6 days by CellTiter-Glo assay; format: functional, cell-based; conditions: dose microM 0.1-10, time 6.0 day; method in brief: as §2
A549 = assay: Antiproliferative activity against human A549 cells assessed as reduction in cell viability at 0.1 to 10 uM supplemented with fresh medium containing compound every other day for 6 days by CellTiter-Glo assay; format: functional, cell-based; conditions: dose microM 0.1-10, time 6.0 day; method in brief: as §2

Cc1ncsc1-c1ccc(CNC(=O)[C@@H]2C[C@@H](O)CN2C(=O)[C@@H](NC(=O)CCOCCOCCOCCC(=O)N2CC(Nc3cc(C(=O)NC[C@H](O)CN4CCc5ccccc5C4)ncn3)C2)C(C)(C)C)cc1
Activity [1]: inactive

Cc1ncsc1-c1ccc([C@H](C)NC(=O)[C@@H]2C[C@@H](O)CN2C(=O)[C@@H](NC(=O)COCCOCCOCCOCCOCC(=O)N2CC(Nc3cc(C(=O)NC[C@H](O)CN4CCCCC4)ncn3)C2)C(C)(C)C)cc1
inhibition [2]: 58% | Activity [3]: inactive | Activity (MCF7): inactive

Cc1ncsc1-c1ccc(CNC(=O)[C@@H]2C[C@@H](O)CN2C(=O)[C@@H](NC(=O)CCOCCOCCC(=O)N2CC(Nc3cc(C(=O)NC[C@H](O)CN4CCc5ccccc5C4)ncn3)C2)C(C)(C)C)cc1
Activity [1]: inactive

O=C(NC[C@H](O)CN1CCc2ccccc2C1)c1cc(NC2COC2)ncn1
Activity (A 172): Active | Activity [3]: inactive | Activity [4]: Dose-dependent effect | Activity (HeLa): Active | Activity (Jurkat): Active | Activity (A549): Active
